Data from ChEMBL document CHEMBL2169881, “Synthesis and biological activity of obatoclax derivatives as novel and potent SHP-1 agonists” (Eur J Med Chem, 2012).
Each block holds one compound with its values, some of them ahead of it. The source made the active and inactive calls. No cut-off for these calls is given here.

Legend:
Format in all cases: functional, cell-based
[1] = Cytotoxicity against human PLC5 cells by MTT assay
Procedure, shortened: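 MTT viability assay on PLC5 hepatocellular carcinoma cells maintained in DMEM with 10% FBS, penicillin, streptomycin and amphotericin B at 37 °C, 5% CO2. IC50 is the concentration giving 50% growth inhibition, interpolated from dose–response curves.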

[2] = biological target: Tyrosine-protein phosphatase non-receptor type 6 (Homo sapiens) (UniProt P29350); test: Agonist activity at SHP1 in human PLC5 cells assessed as decrease in pSTAT3-mediated Mcl1 level at 10 uM after 12 hrs by Western blot analysis
Procedure, shortened: (§1)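 PLC5 cells (ATCC) grown in DMEM with 10% FBS, penicillin G, streptomycin and amphotericin B at 37 °C, 5% CO2. Cells treated at 10 μM for 12 h. Lysates immunoblotted for p-STAT3, STAT3, SHP-1, Mcl-1, survivin, cyclin D1, PARP, with actin as loading control.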

[3] = biological target: Tyrosine-protein phosphatase non-receptor type 6 (Homo sapiens) (UniProt P29350); test: Agonist activity at SHP1 in human PLC5 cells at 10 uM after 6 hrs by immunoprecipitation method
[4] = biological target: Tyrosine-protein phosphatase non-receptor type 6 (Homo sapiens) (UniProt P29350); test: Agonist activity at SHP1 in human PLC5 cells assessed as inhibition of IL6-induced STAT3 phosphorylation at 10 uM incubated for 24 hrs prior to IL6-induction measured after 30 mins by sandwich ELISA
Procedure, shortened: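 PLC5 cells, cultured in DMEM/10% FBS with antibiotics at 37 °C, 5% CO2, were pretreated with compound at 10 μM for 24 h. IL-6 (10 ng/mL) stimulation followed for 30 min before STAT3 activity was read.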

[5] = biological target: Tyrosine-protein phosphatase non-receptor type 6 (Homo sapiens) (UniProt P29350); test: Agonist activity at SHP1 in human PLC5 cells assessed as decrease in pSTAT3-mediated cyclinD1 level at 10 uM after 12 hrs by Western blot analysis; procedure, shortened: as §1
[6] = biological target: Tyrosine-protein phosphatase non-receptor type 6 (Homo sapiens) (UniProt P29350); test: Agonist activity at SHP1 in human PLC5 cells assessed as inhibition of STAT3 Y705 phosphorylation at 10 uM after 12 hrs by Western blot analysis; procedure, shortened: as §1
[7] = biological target: Tyrosine-protein phosphatase non-receptor type 6 (Homo sapiens) (UniProt P29350); test: Agonist activity at SHP1 in human PLC5 cells assessed as decrease in pSTAT3-mediated survivin level at 10 uM after 12 hrs by Western blot analysis; procedure, shortened: as §1
[8] = biological target: Tyrosine-protein phosphatase non-receptor type 6 (Homo sapiens) (UniProt P29350); test: Agonist activity at SHP1 in human PLC5 cells assessed as increase in SHP1 level at 10 uM after 12 hrs by Western blot analysis; procedure, shortened: as §1

Chain of Tyrosine-protein phosphatase non-receptor type 6 (Homo sapiens) (P29350 whole entry): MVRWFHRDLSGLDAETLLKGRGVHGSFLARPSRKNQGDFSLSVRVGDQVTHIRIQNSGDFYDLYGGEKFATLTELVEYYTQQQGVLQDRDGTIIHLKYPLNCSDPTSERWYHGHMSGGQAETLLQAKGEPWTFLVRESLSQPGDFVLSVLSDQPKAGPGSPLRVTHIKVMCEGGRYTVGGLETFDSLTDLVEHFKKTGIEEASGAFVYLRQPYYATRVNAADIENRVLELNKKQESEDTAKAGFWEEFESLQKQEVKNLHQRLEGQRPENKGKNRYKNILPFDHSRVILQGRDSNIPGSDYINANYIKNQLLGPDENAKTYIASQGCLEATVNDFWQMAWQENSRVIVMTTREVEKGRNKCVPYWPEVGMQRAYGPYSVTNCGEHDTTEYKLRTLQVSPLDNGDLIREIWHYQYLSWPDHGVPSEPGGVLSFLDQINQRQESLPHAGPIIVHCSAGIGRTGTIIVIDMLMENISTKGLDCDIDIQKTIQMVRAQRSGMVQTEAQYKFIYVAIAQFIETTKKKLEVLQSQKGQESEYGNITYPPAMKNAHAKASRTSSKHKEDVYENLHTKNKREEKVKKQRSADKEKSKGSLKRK

Compound: COC1=CC(c2cccs2)=N/C1=C\c1cccs1
IC50 [1]: 25.9 µM

Compound: COC1=CC(c2cccs2)=N/C1=C\c1ccc[nH]1
IC50 [1]: > 40 µM

Compound: COC1=CC(c2cc3ccccc3n2C(=O)OC(C)(C)C)=N/C1=C\c1[nH]c(C)cc1C
IC50 [1]: 28.4 µM

Compound: COc1cc(-c2cc3ccccc3[nH]2)[nH]c1/C=C1\C(=O)Nc2ccccc21
IC50 [1]: 35.4 µM

Compound: COC1=CC(c2cc3ccccc3n2C(=O)OC(C)(C)C)=N/C1=C\c1ccc[nH]1
IC50 [1]: > 40 µM

Compound: COC1=CC(c2cccs2)=N/C1=C\c1[nH]c(C)cc1C
IC50 [1]: > 40 µM

Compound: COc1cc(-c2cc3ccccc3n2C(=O)OC(C)(C)C)[nH]c1/C=C1/SC(=O)NC1=O
IC50 [1]: > 40 µM

Compound: COc1cc(-c2cc3ccccc3[nH]2)[nH]c1C1SCCCS1
IC50 [1]: > 40 µM

Compound: COC1=CC(c2cc3ccccc3[nH]2)=N/C1=C\c1cccs1
IC50 [1]: > 40 µM

Activity [2]: Active | Activity [3]: Active | inhibition [4]: Active | Activity [5]: Active | inhibition [6]: Active | Activity [8]: Active
Compound: COC1=CC(c2cc3ccccc3[nH]2)=N/C1=C\c1ccc[nH]1
Activity [7]: Active | IC50 [1]: 13.2 µM

Activity [2]: Active | Activity [3]: Active | inhibition [4]: Active | Activity [5]: Active | inhibition [6]: Active | Activity [8]: Active
Compound: COC1=CC(c2cc3cc(Br)ccc3[nH]2)=N/C1=C\c1ccc[nH]1
Activity [7]: Active | IC50 [1]: 6.3 µM

Activity [2]: Active | Activity [3]: Active | inhibition [4]: Active | Activity [5]: Active | inhibition [6]: Active | Activity [8]: Active
Compound: COC1=CC(c2cc3ccccc3[nH]2)=N/C1=C\c1ccc(-c2cc3ccccc3[nH]2)[nH]1
Activity [7]: Active | IC50 [1]: 15.9 µM

Activity [2]: inactive | Activity [5]: inactive | inhibition [6]: inactive | Activity [8]: inactive
Compound: COC1=CC(c2ccco2)=N/C1=C\c1ccc[nH]1
Activity [7]: inactive | IC50 [1]: > 40 µM

Compound: COc1cc(-c2cc3ccccc3n2C(=O)OC(C)(C)C)[nH]c1/C=C1\C(=O)Nc2ccccc21
IC50 [1]: > 40 µM

Compound: COc1cc(-c2cc3ccccc3[nH]2)[nH]c1/C=C1/SC(=O)NC1=O
IC50 [1]: 27.5 µM

Compound: COC1=CC(c2cc3ccccc3[nH]2)=N/C1=C\c1[nH]c(C)cc1C [OBATOCLAX]
IC50 [1]: 12.1 µM
